Experiment [1] concerns A549. The experiment in a line: Antiproliferative activity against human A549 cells assessed as loss of clonal survival upto 10 uM incubated for 10 days by crystal violet staining based assay. The following applies: time 10.0 day. The format is functional, cell-based. The method in brief:
(§1)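 Colony outgrowth: cells plated at 200 cells per 60-mm dish, exposed to compound or DMSO vehicle and stained with crystal violet after 10 days. HCT116 grown in McCoy's 5A; A549 and HeLa in DMEM; hTERT-RPE1 in DMEM/F-12. All media had 10% FBS and penicillin/streptomycin, 37°C, 5% CO2. Quantified from 3 independent experiments, mean + SD, Student's t test.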

Experiment [2] has as its system A549. The experiment in a line: Antiproliferative activity against human A549 cells at 10 uM measured after 96 hrs in presence of Z-VAD-FMK by Syto60 staining based assay. Format: functional, cell-based.
Experiment [3] concerns the target Myosin-IIIb (Homo sapiens) (UniProt Q8WXR4). Description: Inhibition of MYO3B (unknown origin) assessed as residual enzyme activity at 10 uM by Ambit kinase binding assay relative to control.
Experiment [4] addresses MAP/microtubule affinity-regulating kinase 4 (Homo sapiens) (UniProt Q96L34). The experiment in a line: Inhibition of MARK4 (unknown origin) assessed as residual enzyme activity at 10 uM by Ambit kinase binding assay relative to control.
Experiment [5] concerns the target Mitogen-activated protein kinase 3 (Homo sapiens) (UniProt P27361). Description: Inhibition of ERK1 (unknown origin) assessed as residual enzyme activity at 10 uM by Ambit kinase binding assay relative to control.
Experiment [6] deals with HCT-116. The experiment in a line: Cytotoxicity against human HCT-116 cells assessed as loss of clonal survival at 5 to 10 uM incubated for 10 days by crystal violet staining based assay. Format: functional, cell-based. Particulars: dose 5-10 µM, time 10.0 day. Summed up: as §1
Experiment [7] has as its system U2OS. The experiment in a line: Induction of chromosome misalignment in human U2OS cells expressing histone H2B-GFP at 5 to 10 uM treated for 4 hrs followed by MG132 treatment for 30 to 60 mins and subsequent replacement of medium containing MG132 measured after 30 mins by immunofluoresence analysis. Particulars: dose 5-10 µM, time 4.5-5 hrs. The format is functional, cell-based.

The test system of experiment [8] is HCT-116. The experiment in a line: Induction of aneuploidy in human HCT-116 cells at 10 uM incubated for 4 days by FACS analysis. The format is functional, cell-based. The following applies: time 4.0 day. The method in brief:
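HCT116 cells were treated with 10 μM compound or DMSO vehicle for the indicated times up to 96 h, then DNA content was profiled by flow cytometry.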

The test system of another experiment is HeLa S3. The experiment in a line: Effect on thymidine-treated human HeLa S3 cell populations after two cell doubling at 10 uM incubated for 4 hrs followed by thymidine release by immunofluorescence imaging analysis. Format: functional, cell-based.
The target of another experiment is Focal adhesion kinase 1 (Homo sapiens, UniProt Q05397). The experiment in a line: Binding affinity to FAK (unknown origin) assessed as dissociation constant by Ambit kinase binding assay.
Chain of Focal adhesion kinase 1 (Q05397 whole entry): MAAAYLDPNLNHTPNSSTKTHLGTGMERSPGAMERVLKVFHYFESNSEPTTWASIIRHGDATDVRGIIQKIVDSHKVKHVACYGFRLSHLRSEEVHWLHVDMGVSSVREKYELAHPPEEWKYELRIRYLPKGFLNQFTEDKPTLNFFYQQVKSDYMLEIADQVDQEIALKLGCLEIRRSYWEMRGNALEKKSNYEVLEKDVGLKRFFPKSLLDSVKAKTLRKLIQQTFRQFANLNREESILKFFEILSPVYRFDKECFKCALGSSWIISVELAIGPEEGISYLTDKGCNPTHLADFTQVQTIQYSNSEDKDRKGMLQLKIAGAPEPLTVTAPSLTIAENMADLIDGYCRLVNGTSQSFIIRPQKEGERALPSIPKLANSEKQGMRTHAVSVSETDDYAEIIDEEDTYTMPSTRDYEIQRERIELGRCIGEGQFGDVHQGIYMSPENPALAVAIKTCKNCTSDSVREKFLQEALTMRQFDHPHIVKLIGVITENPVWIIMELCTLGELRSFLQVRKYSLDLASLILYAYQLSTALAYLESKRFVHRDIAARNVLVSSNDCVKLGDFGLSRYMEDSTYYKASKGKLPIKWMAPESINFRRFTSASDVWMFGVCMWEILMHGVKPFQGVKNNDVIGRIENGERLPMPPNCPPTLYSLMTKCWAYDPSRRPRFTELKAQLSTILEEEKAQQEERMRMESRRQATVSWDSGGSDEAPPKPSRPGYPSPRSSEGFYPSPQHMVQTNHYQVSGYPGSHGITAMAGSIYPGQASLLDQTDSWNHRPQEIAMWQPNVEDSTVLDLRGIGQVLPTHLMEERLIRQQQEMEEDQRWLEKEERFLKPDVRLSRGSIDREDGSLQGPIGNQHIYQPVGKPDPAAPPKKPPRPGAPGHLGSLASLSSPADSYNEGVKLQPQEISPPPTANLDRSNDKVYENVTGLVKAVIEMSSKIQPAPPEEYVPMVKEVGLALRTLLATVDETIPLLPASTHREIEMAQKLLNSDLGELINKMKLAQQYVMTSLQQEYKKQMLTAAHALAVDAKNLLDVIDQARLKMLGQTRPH
Experiment [9] is described as follows: Inhibition of Mps1 in Potoroo PTK2 cells expressing EyFP-tagged human Mad2 assessed as reduction in time spent in mitosis at 10 uM incubated for 1 hr by fluorescence based imaging analysis relative to control. Further details: species or system Pt K2. Particulars: Potorous tridactylus. The method in brief:
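Randomly cycling PtK2 cells stably expressing hsMad2-EYFP were pretreated 1 h with 10 μM inhibitor, DMSO or no treatment. Time-lapse imaging at 37°C, 5% CO₂ scored mitotic duration from NEB to NER. Average time was reported (N=26–29); 95% CI; Student's t test.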

For experiment [10], the system named is U2OS. Description: Reversal of nocodazole-induced mitotic arrest in human U2OS cells assessed as accumulation of 4N phosphorylated Histone H3-negative cells incubated for 16 hrs by flow cytometry. Format: functional, cell-based. The following applies: dose 5-10 µM.
Experiment [11] deals with Serine/threonine-protein kinase Chk2 (Homo sapiens) (UniProt O96017). Description: Inhibition of CHEK2 (unknown origin) assessed as residual enzyme activity at 10 uM by Ambit kinase binding assay relative to control.
In experiment [12] the target is Leukocyte tyrosine kinase receptor (Homo sapiens, UniProt P29376). Description: Binding affinity to LTK (unknown origin) assessed as dissociation constant by Ambit kinase binding assay.
A further experiment has as its system HeLa. The experiment in a line: Antiproliferative activity against human HeLa cells at 10 uM measured after 96 hrs in presence of Z-VAD-FMK by Syto60 staining based assay. The format is functional, cell-based.
In experiment [13] the target is ALK tyrosine kinase receptor (Homo sapiens, UniProt Q9UM73). The experiment in a line: Binding affinity to ALK (unknown origin) assessed as dissociation constant by Ambit kinase binding assay.
Chain of ALK tyrosine kinase receptor (Q9UM73 whole entry): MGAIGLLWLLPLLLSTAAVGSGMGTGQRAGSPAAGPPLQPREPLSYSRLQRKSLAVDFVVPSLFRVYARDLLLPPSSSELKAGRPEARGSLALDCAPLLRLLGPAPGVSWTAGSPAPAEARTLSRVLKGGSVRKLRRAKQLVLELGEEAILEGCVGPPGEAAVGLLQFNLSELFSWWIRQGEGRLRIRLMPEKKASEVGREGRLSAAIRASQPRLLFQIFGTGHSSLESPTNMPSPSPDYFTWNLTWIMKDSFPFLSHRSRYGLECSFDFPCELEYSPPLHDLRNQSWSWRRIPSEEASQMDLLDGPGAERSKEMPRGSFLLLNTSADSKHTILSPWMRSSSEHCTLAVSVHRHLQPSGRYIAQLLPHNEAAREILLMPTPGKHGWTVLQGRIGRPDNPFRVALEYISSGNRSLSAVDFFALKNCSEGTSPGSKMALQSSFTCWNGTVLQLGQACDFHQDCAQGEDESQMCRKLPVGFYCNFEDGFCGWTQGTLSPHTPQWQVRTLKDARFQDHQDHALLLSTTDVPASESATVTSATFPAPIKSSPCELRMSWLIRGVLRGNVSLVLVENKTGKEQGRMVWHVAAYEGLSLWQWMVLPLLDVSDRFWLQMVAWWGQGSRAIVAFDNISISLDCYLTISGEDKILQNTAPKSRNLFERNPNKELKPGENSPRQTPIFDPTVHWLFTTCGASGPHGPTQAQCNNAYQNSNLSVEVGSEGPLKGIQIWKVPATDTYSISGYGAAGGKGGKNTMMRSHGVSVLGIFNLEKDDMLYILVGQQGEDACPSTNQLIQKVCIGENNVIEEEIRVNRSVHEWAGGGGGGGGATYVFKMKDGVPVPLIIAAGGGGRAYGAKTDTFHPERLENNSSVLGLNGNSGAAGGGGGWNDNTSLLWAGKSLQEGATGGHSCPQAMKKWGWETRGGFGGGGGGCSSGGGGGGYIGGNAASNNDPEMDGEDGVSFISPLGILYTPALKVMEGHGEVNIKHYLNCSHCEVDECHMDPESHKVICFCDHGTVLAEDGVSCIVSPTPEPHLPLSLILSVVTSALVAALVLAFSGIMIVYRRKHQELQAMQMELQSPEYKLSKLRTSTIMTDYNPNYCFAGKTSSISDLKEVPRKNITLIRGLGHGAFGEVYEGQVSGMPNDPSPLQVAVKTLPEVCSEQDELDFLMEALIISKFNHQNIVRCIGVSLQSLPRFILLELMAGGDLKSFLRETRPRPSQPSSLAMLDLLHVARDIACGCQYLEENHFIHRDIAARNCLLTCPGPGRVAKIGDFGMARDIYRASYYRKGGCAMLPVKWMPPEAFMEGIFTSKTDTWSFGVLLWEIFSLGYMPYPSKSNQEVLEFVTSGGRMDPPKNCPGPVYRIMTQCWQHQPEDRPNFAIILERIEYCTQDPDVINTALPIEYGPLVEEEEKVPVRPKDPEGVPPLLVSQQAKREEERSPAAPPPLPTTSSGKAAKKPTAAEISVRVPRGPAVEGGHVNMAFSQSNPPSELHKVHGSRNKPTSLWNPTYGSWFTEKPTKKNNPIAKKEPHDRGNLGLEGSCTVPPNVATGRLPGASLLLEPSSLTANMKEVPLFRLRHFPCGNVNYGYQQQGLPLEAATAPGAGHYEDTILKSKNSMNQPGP
Experiment [14] deals with Mitogen-activated protein kinase 7 (Homo sapiens) (UniProt Q13164). Description: Inhibition of ERK5 (unknown origin) assessed as residual enzyme activity at 10 uM by Ambit kinase binding assay relative to control.
The test system of experiment [15] is Proto-oncogene tyrosine-protein kinase receptor Ret (Homo sapiens), P07949 [V804M]. Description: Inhibition of RET V804M mutant (unknown origin) assessed as residual enzyme activity at 10 uM by Ambit kinase binding assay relative to control.
For experiment [16], the system named is HCT-116. The experiment in a line: Antiproliferative activity against human HCT-116 cells with p53-/- assessed as loss of clonal survival upto 10 uM incubated for 10 days by crystal violet staining based assay. The format is functional, cell-based. The following applies: time 10.0 day. The method in brief:
as §1

Experiment [17] has as its target Mitogen-activated protein kinase 1 (Homo sapiens, UniProt P28482). Description: Inhibition of ERK2 (unknown origin) assessed as residual enzyme activity at 10 uM by Ambit kinase binding assay relative to control.
Experiment [18] concerns HCT-116. The experiment in a line: Antiproliferative activity against human HCT-116 with p53-/- cells at 10 uM incubated for 4 days by Syto60 staining based assay. Format: functional, cell-based. Particulars: time 4.0 day. Summed up:
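Proliferation read by Syto60 nucleic acid stain fluorescence (excitation 635 nm, emission 695 nm) after treatment for up to 96 h. Each time point normalized to its DMSO control. Mean ± SD from 4 independent experiments. Cells kept at 37°C, 5% CO2 in 10% FBS-supplemented medium.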

Experiment [19] concerns the target Receptor-interacting serine/threonine-protein kinase 4 (Homo sapiens) (UniProt P57078). The experiment in a line: Inhibition of RIPK4 (unknown origin) assessed as residual enzyme activity at 10 uM by Ambit kinase binding assay relative to control.
Experiment [20] concerns the target Serine/threonine-protein kinase tousled-like 2 (Homo sapiens) (UniProt Q86UE8). Description: Inhibition of TLK2 (unknown origin) assessed as residual enzyme activity at 10 uM by Ambit kinase binding assay relative to control.
Experiment [21] deals with Dual specificity protein kinase CLK2 (Homo sapiens) (UniProt P49760). Description: Inhibition of CLK2 (unknown origin) assessed as residual enzyme activity at 10 uM by Ambit kinase binding assay relative to control.
Experiment [22] concerns the target Myosin light chain kinase family member 4 (Homo sapiens) (UniProt Q86YV6). Description: Inhibition of SgK085 (unknown origin) assessed as residual enzyme activity at 10 uM by Ambit kinase binding assay relative to control.
The target in experiment [23] is Dual specificity mitogen-activated protein kinase kinase 3 (Homo sapiens) (UniProt P46734). The experiment in a line: Inhibition of MEK3 (unknown origin) assessed as residual enzyme activity at 10 uM by Ambit kinase binding assay relative to control.
Chain of Dual specificity mitogen-activated protein kinase kinase 3 (Homo sapiens) (P46734 whole entry): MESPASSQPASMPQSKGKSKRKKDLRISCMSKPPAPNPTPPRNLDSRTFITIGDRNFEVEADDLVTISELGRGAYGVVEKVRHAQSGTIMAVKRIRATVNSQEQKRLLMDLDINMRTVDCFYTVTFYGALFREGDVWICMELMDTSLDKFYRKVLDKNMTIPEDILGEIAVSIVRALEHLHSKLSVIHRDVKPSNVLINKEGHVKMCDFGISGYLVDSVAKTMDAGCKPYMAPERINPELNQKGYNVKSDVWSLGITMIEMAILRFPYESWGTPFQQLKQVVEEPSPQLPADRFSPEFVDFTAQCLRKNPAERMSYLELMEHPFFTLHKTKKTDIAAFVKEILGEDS
The target of experiment [24] is Serine/threonine-protein kinase 24 (Homo sapiens) (UniProt Q9Y6E0). Description: Inhibition of MST3 (unknown origin) assessed as residual enzyme activity at 10 uM by Ambit kinase binding assay relative to control.

Activity calls are given as the source filed them. No cut-off for these calls is given here.

A word on the Kd: it is the free concentration of one partner at which half of the binding sites on the other are occupied at equilibrium, for simple one-to-one binding. As usually defined, the inhibition is the percentage by which the read-out fell short of the control.

Chain of Mitogen-activated protein kinase 1 (P28482 whole entry): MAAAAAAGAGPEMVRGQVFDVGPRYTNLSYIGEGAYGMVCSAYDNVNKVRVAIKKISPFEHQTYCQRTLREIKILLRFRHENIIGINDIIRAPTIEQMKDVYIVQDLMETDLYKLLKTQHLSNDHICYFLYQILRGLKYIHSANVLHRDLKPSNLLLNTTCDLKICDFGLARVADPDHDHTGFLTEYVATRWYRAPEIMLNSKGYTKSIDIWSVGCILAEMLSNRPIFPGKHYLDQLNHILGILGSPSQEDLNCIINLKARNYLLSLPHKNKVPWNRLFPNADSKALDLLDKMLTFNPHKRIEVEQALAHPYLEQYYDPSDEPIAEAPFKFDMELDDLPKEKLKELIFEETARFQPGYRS
Chain of MAP/microtubule affinity-regulating kinase 4 (Homo sapiens) (Q96L34 whole entry): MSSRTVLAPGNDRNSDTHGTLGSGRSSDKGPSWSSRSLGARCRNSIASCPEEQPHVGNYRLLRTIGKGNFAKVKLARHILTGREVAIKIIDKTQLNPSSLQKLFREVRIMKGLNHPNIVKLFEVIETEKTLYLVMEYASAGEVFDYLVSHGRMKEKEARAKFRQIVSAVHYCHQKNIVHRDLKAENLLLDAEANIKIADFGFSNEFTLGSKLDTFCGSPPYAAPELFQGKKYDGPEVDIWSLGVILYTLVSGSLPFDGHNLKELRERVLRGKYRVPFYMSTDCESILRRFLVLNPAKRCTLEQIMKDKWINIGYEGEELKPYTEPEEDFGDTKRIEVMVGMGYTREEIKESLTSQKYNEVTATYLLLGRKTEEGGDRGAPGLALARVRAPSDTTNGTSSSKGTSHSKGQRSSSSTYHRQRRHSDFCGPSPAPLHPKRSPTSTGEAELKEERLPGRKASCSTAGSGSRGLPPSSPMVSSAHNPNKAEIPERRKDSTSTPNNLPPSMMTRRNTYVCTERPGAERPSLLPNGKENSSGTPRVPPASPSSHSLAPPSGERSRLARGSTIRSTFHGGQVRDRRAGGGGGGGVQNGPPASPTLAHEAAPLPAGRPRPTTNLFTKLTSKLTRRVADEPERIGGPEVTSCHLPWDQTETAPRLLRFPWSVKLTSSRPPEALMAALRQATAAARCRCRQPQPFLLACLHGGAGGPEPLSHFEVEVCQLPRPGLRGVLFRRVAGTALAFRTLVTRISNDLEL
Chain of Myosin light chain kinase family member 4 (Homo sapiens) (Q86YV6 whole entry): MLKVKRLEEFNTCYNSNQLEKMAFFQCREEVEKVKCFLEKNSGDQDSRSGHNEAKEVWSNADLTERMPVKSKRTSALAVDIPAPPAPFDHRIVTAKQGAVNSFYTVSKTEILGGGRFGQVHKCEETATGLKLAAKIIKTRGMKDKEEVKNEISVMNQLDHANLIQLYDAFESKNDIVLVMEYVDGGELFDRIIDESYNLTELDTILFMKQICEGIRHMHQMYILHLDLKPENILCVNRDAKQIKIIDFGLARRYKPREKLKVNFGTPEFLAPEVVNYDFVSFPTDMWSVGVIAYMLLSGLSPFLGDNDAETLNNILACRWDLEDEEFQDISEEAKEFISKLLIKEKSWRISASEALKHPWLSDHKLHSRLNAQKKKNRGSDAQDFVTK
Chain of Mitogen-activated protein kinase 3 (Homo sapiens) (P27361 whole entry): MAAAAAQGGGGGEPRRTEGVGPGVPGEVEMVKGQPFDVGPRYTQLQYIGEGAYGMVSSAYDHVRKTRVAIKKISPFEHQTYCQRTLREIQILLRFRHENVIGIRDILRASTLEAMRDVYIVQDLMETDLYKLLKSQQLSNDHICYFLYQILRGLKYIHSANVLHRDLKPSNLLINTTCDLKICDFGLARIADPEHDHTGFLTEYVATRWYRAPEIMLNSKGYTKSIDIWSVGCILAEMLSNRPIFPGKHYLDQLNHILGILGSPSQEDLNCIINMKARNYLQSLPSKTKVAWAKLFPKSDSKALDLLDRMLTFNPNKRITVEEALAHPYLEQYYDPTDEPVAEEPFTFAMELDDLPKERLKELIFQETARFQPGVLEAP

As to `COc1cc(N2CCC(O)CC2)ccc1Nc1cc(Nc2ccccc2S(=O)(=O)C(C)C)c2cc[nH]c2n1`, the result with A549 [1], in the experiment with A549 [2], in the experiment on HCT-116 [6], with U2OS [7], in the experiment with HCT-116 [8] and with HeLa was Active. The result in the experiment on HCT-116 [16] and with HCT-116 [18] was Active. Also, the Activity in [3] is 28%; in experiment [4], 1.2%; in experiment [5], 23%; with U2OS [10], “Dose-Dependent Effect”; in experiment [11], 7.3%; in experiment [14], 11%. In addition, the Activity in experiment [15] is 0.5%; in experiment [17] it was 6%. In addition, the result in the experiment with HeLa S3 was inactive. Besides, the values for the Kd (on Focal adhesion kinase 1; in [12]; in experiment [13]) were 440 nM, 29 nM and 21 nM, respectively. Also, the inhibition at 10 µM in experiment [9] was approximately 40%.
Turning to `O=C1c2ccccc2-c2n[nH]c3cccc1c23`, the Activity in experiment [19] was determined as 2.2%; in [20] it was 30%; in experiment [21], 3.4%; in experiment [22] it was 0.25%; in experiment [23], 6%; in experiment [24], 1.8%.

The values are drawn from ChEMBL document CHEMBL5705891, “Small-molecule kinase inhibitors provide insight into Mps1 cell cycle function” (Nat Chem Biol, 2010).
